According to ChEMBL document CHEMBL2434924, “Nonpeptidic angiotensin II AT₁ receptor antagonists derived from 6-substituted aminocarbonyl and acylamino benzimidazoles” (Eur J Med Chem, 2013):

Key:
[1] = molecular target: T1, Type-1 angiotensin II receptor (Homo sapiens, UniProt P30556); test: Displacement of [125I]-Sar1Ile8-angiotensin 2 from angiotensin 2 AT1 receptor (unknown origin) after 180 mins by gamma counting analysis
T1 sequence (P30556 whole entry): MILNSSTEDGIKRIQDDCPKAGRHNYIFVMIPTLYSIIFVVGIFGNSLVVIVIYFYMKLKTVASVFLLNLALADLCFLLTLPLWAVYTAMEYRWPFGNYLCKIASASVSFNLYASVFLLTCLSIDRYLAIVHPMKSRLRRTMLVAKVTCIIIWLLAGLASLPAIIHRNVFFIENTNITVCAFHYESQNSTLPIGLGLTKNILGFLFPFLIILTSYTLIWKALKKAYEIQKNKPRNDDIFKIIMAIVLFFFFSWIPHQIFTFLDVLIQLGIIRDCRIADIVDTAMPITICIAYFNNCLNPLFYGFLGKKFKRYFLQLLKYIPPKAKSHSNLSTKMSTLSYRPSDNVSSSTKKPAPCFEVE

[2] = molecular target: T2, Type-2 angiotensin II receptor (Homo sapiens, UniProt P50052); test: Displacement of [125I]-Sar1Ile8-angiotensin 2 from angiotensin 2 AT2 receptor (unknown origin) after 180 mins by gamma counting analysis
T2 sequence (P50052 whole entry): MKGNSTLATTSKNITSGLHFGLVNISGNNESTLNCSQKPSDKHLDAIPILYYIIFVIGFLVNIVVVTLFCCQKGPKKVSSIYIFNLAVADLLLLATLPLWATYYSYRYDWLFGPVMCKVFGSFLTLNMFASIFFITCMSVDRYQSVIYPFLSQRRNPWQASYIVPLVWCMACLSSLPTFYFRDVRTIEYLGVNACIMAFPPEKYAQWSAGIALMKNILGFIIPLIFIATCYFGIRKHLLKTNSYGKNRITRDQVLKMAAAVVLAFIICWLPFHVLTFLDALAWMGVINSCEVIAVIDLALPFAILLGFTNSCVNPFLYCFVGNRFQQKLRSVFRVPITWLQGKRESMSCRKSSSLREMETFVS

Rattus norvegicus = test: Antihypertensive activity in SHR rat assessed as decrease in blood pressure at 10 mg/kg, po by tail plethysmography; type: functional
Outline: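 Male SHR, 19-21 weeks old, n = 6 per group, with a vehicle group (water, 10 mL/kg). Single oral dose of 10 mg/kg. Blood pressure and heart rate measured by tail plethysmography in unanesthetized rats after a warming period.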

[3] = Antagonist activity at angiotensin 2 receptor in Japanese white rabbit thoracic aorta assessed as inhibition of angiotensin 2-induced contraction after 60 mins by Schild plot analysis; type: tissue-based, Oryctolagus cuniculus
Outline: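 Helical aortic strips (3-4 mm wide, 15-20 mm long) in 10-mL baths of bicarbonate salt solution (CaCl2·2H2O 2.5, NaHCO3 25, glucose 11.1), 37 °C, 95% O2/5% CO2, isometric tension. 1 h equilibration with 15-min washes; 67 mM KCl sets maximal contraction; 30 min washout; antagonist or vehicle for 60 min, then cumulative Ang II curves, one per strip. Response as % of KCl maximum; pA2 from Schild plot.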

[4] = molecular target: T3, Type-1 angiotensin II receptor (Homo sapiens) (UniProt P30556); test: Ratio of losartan IC50 to compound IC50 for angiotensin 2 AT1 receptor (unknown origin)
T3 sequence (whole entry): T1 sequence (P30556 whole entry)

Structure (SMILES) | IC50 [1] | IC50 [2] | Ratio IC50 [4] | Activity (Rattus norvegicus) | pA2 [3]
CCCc1nc2c(C)cc(NC(=O)CCc3ccccc3)cc2n1Cc1ccc(-c2ccccc2C(=O)O)cc1 | 0.1 nM | 149 nM | 10 | >30 mmHg | 8.43
CCCc1nc2c(C)cc(NC(=O)Cc3ccccc3)cc2n1Cc1ccc(-c2ccccc2C(=O)O)cc1 | 1.2 nM | 77 nM | – | – | 8.21
CCCc1nc2c(C)cc(NC(C)=O)cc2n1Cc1ccc(-c2ccccc2C(=O)O)cc1 | 1430 nM | – | – | – | –
CCCCNC(=O)c1cc(C)c2nc(CCC)n(Cc3ccc(-c4ccccc4C(=O)O)cc3)c2c1 | 13 nM | 164 nM | – | – | –
CCCc1nc2c(C)cc(NC(=O)c3ccc(C)cc3)cc2n1Cc1ccc(-c2ccccc2C(=O)O)cc1 | 4.9 nM | > 10000 nM | – | – | 8.25
CCCc1nc2c(C)cc(NC(=O)c3ccccc3)cc2n1Cc1ccc(-c2ccccc2C(=O)O)cc1 | 3.9 nM | 6 nM | – | – | –
CCCc1nc2c(C)cc(C(=O)NCCN3CCOCC3)cc2n1Cc1ccc(-c2ccccc2C(=O)O)cc1 | 11 nM | > 10000 nM | – | – | 8.2
CCCC(=O)Nc1cc(C)c2nc(CCC)n(Cc3ccc(-c4ccccc4C(=O)O)cc3)c2c1 | 0.3 nM | 53 nM | – | – | –
CCCCc1nc(Cl)c(CO)n1Cc1ccc(-c2ccccc2-c2nnn[nH]2)cc1 [LOSARTAN] | – | – | – | – | 7.92
CCCNC(=O)c1cc(C)c2nc(CCC)n(Cc3ccc(-c4ccccc4C(=O)O)cc3)c2c1 | 1340 nM | – | – | – | –
CCCc1nc2c(C)cc(C(=O)NCCc3ccccc3)cc2n1Cc1ccc(-c2ccccc2C(=O)O)cc1 | 3 nM | > 10000 nM | 10 | >30 mmHg | 8.51

Now from value to compound, other results behind:

IC50 [1] | IC50 [2] | Ratio IC50 [4] | Structure (SMILES) | Activity (Rattus norvegicus) | pA2 [3]
10 nM | 718 nM | – | CCCc1nc2c(C)cc(C(=O)NCCCN3CCOCC3)cc2n1Cc1ccc(-c2ccccc2C(=O)O)cc1 | – | –
115 nM | – | – | CCCc1nc2c(C)cc(C(=O)NCCCc3ccccc3)cc2n1Cc1ccc(-c2ccccc2C(=O)O)cc1 | – | –
0.4 nM | 78 nM | – | CCCc1nc2c(C)cc(NC(=O)CC)cc2n1Cc1ccc(-c2ccccc2C(=O)O)cc1 | – | –
20 nM | 42 nM | – | CCCc1nc2c(C)cc(C(=O)N3CCCCC3)cc2n1Cc1ccc(-c2ccccc2C(=O)O)cc1 | – | –
39 nM | 61 nM | – | CCCc1nc2c(C)cc(C(=O)Nc3ccc(C)cc3)cc2n1Cc1ccc(-c2ccccc2C(=O)O)cc1 | – | –
0.7 nM | 4370 nM | – | CCCc1nc2c(C)cc(NC(=O)OC)cc2n1Cc1ccc(-c2ccccc2C(=O)O)cc1 | – | 8.15
1010 nM | – | – | CCCc1nc2c(C)cc(C(=O)N3CCOCC3)cc2n1Cc1ccc(-c2ccccc2C(=O)O)cc1 | – | –
